Data on 36 sequences can be found in the EternaBench riboswitch data.

In this series the test system is MS2 coat protein. Description: apparent Kd, MS2 coat protein; higher = weaker binding; RNA-MaP array; FMN 200 µM where present. In a few lines:
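Stalled E. coli RNA polymerase produced the designs on Illumina sequencing-chip clusters. SNAP-549-labelled MS2 coat protein was added from 0.7 or 1.5 nM, doubling to 3 µM, without and then with constant ligand, in 100 mM Tris-HCl pH 7.5, 80 mM KCl, 4 mM MgCl2, BSA, DTT, yeast tRNA and Tween-20. The apparent Kd is the median of filtered per-cluster fits of green signal normalised to red-channel RNA signal and control-cluster median Fmax.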

[1] abbreviates: designed as: OFF switch for flavin mononucleotide, no ligand.
Setting [2] is: ligand present: flavin mononucleotide, designed as: OFF switch for flavin mononucleotide.
Where [3] appears, read: designed as: ON switch for flavin mononucleotide, no ligand.
[4] abbreviates: ligand present: flavin mononucleotide, designed as: ON switch for flavin mononucleotide.

As usually defined, the apparent Kd is the concentration giving half-maximal binding under the conditions of the assay. Consider “GUCUCGUCAGGAUAUGACGCUACAUUUUUUUUUUAGAAGAGUCAGAAGGGACAUGAGGAUCACCCAUGUGAUUC”, for which the “apparent Kd” value was found to be 0.288 µM under setting [1] and 0.218 µM under setting [2].

In the case of “UUUAUACAUGAGGAUCACCCAUGUCAACAAAGUCGAGGAUAUGGGCAUAUUAUCUUAUUUCCAGAAGGCGAAUUCU”, the “apparent Kd” value runs as follows: under setting [3], 0.233 µM; under setting [4], 0.0733 µM.

In the case of “AACAAUAAGGAGGAUAUCGUAUCGGAAACGAUACGAGAAGGCUUAACAUGAGGAUCACCCAUGUUCCUCAAUAA”, the “apparent Kd” value was 0.0316 µM under setting [1] and 0.06 µM under setting [2].

Turning to “CGUUCGUGAGGAUAUUGUGGAAUUGACAUGAGGAUCACCCAUGUGGCCAUUGUCGACUCGCAAGAAGGCAUAGAUU”, the “apparent Kd” value under setting [1] amounted to 0.0542 µM and the “apparent Kd” value under setting [2] came to 0.189 µM.

As for “GUUAGUUAAGGAUAUACAGGGAGCCGCGGCGUCUCGCCGCAACAUGAGGAUCACCCAUGUAGAAGGUGGCCAUU”, the “apparent Kd” value amounted to 0.15 µM under setting [1] and 0.119 µM under setting [2].

For the sequence “GGACAUAAAGUCAGGAUAUUAAGGCGACCACGCGAUGAGAAGGGACAUGAGGAUCACCCAUGUGAUUCGCAUCA”, the “apparent Kd” value amounted to 0.115 µM under setting [1] and 0.101 µM under setting [2].

“UGUUAAUUGUAGAAGGGUGACAUGAGGAUCACCCAUGUUCACAUGCGAUUUACGGCGCAUGUUCCACAGGAUAUACAGUUGAGU”: the “apparent Kd” value under setting [3] is 0.556 µM and the “apparent Kd” value under setting [4] is 0.0978 µM.

Consider “CGCUAGGAUGGGUCUAAUGGACCACAGGAUAUGCUUGUACAUGAGGAUCACCCAUGUAAUAUUGUGCAGAAGGGUGGAUUCACG”, for which the “apparent Kd” value under setting [3] turned out to be 0.0548 µM and the “apparent Kd” value under setting [4] was 0.00827 µM.

Regarding “GGGUAGUGAGGAUAUCGUUGUUAGGAGGAGAAGGUAGGAGGCGAGAAGGCACAUGAGGAUCACCCAUGUAUGAG”, the “apparent Kd” value came out at 0.031 µM under setting [1] and 0.0281 µM under setting [2].

Consider “AAACACAAACAUGAGGAUCACCCAUGUUAUGAAGAUACUGGGAGAAGGGCGAUUGCAAAGCAAUCGCAGGAUAUUCGUAUUGUG”, for which the “apparent Kd” value runs as follows: under setting [3], 0.0504 µM; under setting [4], 0.0145 µM.

On to “GGACGUCCCAUUAACAUGAGGAUCACCCAUGUCAAAAGACAUGAGGAUAUGGUACCUAAUUGGUACCAGAAGGCAUGGACGUCC”, for which the “apparent Kd” value reads like this: under setting [3], 1.21 µM; under setting [4], 0.106 µM.

For the sequence “UAUUAUCACGAAGGAUAUGCUUACAUGAGGAUCACCCAUGUAUGUAUAUUGAUCCAGCGUUUUGAGCAGAAGGUCGUGAGUAAA”, the “apparent Kd” value under setting [1] turned out to be 0.0201 µM and the “apparent Kd” value under setting [2] stood at 0.0743 µM.

As for “AUGUGUCUUCGCGUCCUGCCCGGACAUGAGGAUCACCCAUGUAGAAGGCGGUGGCAAUGCUAGACCGAGGAUAUACAUGCAAAC”, the “apparent Kd” value came out at 0.0178 µM under setting [1] and 0.0513 µM under setting [2].

Consider “UGAUACAUGAGGAUCUCCCAUGACAUGAGGAUCACCCAUGUGCAGGAUAUACGUGUGAUAAUAUAGUAGAAGGGCAGUCUAUGU”, for which the “apparent Kd” value runs as follows: under setting [1], 0.189 µM; under setting [2], 0.248 µM.

Take “CGCCAUCCCGGUGGCGUGAGGAUACCAGAAGGGACGAUCUCACAUGAGGAUCACCCAUGUUAUAGUCAGGAUAUGGGUUCAUCA”: the “apparent Kd” value runs as follows: under setting [3], 0.0885 µM; under setting [4], 0.0123 µM.

Regarding “GUUAGUUAAGGAUAUACUGGGAGCUGCGGCGUCUCGCCGCAACAUGAGGAUCACCCAUGUAGAAGGUGACCGUU”, the “apparent Kd” value is 0.64 µM under setting [1] and 0.285 µM under setting [2].

For the sequence “UUGGUUGUCGUAGGAUAUGUAGGAUAUUCCUACAUGAGGAUCACCCAUGUUCGCAUGGAAGAAGGACAGAAGGACGAUGACCAA”, the “apparent Kd” value worked out at 1.08 µM under setting [3] and 0.0104 µM under setting [4].

For “UGUGCGUUGAUCUUCGAUCGGUGUACAUGAGGAUCACCCAUGUAGGAUAUUCAAAGACGCAGAUAGGAGAAGGACAUUGGUUUU”, the “apparent Kd” value came to 0.0168 µM under setting [1] and 0.02 µM under setting [2].

“GUAUUUAGAUAAGGAUAUAAGUCUAGGACAUGAGGAUCACCCAUGUGUGUCUUAGAAGGUAUUUGGGUAAUACUGUUACAGUAA”: the “apparent Kd” value under setting [3] amounted to 0.15 µM and the “apparent Kd” value under setting [4] was 0.0995 µM.

For the sequence “UGCUGUGUCAGAGGAUAUACUCUAAUAAUCCAUUGCAAAUAGCGAUGGACAUGAGGAUCACCCAUGUAGAAGGCUGUCACAGCA”, the “apparent Kd” value under setting [1] was 0.0736 µM and the “apparent Kd” value under setting [2] is 0.14 µM.

On to “AGAUUUUUUACAGGAUAUGUUAGUUUACAGUUGAUUGGUUAUUACAUUAUGACAGAAGGGUAGAACAUGAGGAUCACCCAUGUA”, for which the “apparent Kd” value is, setting by setting: under setting [3], 0.374 µM; under setting [4], 0.174 µM.

For “GCUAUCGAUGUAGGAUAUGCUAGGGAAACCCUGGCAGAAGGACAUGAGGAUCACCCAUGUCAAUGAGUGAAGAGAAGAGAUGGC”, the “apparent Kd” value under setting [1] came to 0.0433 µM and the “apparent Kd” value under setting [2] was determined as 0.127 µM.

Turning to “GUUGUGUGAGGAUAUGCCUGGCCGUGAGGCCAGGUUGGGUGGCAGAAGGUACAUGAGGAUCACCCAUGUACGGG”, the “apparent Kd” value runs as follows: under setting [1], 0.03 µM; under setting [2], 0.0227 µM.

Turning to “GAGAAGUCAGGAUAUGCUGCUCGUCACUUGCGUGAUGAGUAGCAGAAGGGACAUGAGGAUCACCCAUGUGGAAA”, the “apparent Kd” value is, setting by setting: under setting [1], 0.107 µM; under setting [2], 0.202 µM.

Consider “GCACUUACGUUAGGAUAUGUAUCGGAAAACGAUACAGAAGGAAUAUGGGAACAUGAGGAUCACCCAUGUUCCUGAGACGAGUGC”, for which the “apparent Kd” value came to 0.0691 µM under setting [3] and 0.0416 µM under setting [4].

“CCUUUUGUAUAAGGAUAUGUAACAAGGUGUAGGCUGGUAGGACUUGCGCUUACAGAAGGUAUACAUGAGGAUCACCCAUGUCGA”: the “apparent Kd” value runs as follows: under setting [1], 0.0222 µM; under setting [2], 0.107 µM.

With “AAUAUAAGAGCUGGACUCUAAAGAACAUGAGGAUCACCCAUGUAGGAUAUCAGCACGAUAAGUGCUGAGAAGGACAACCAGCUC”, the “apparent Kd” value reads like this: under setting [1], 0.0141 µM; under setting [2], 0.0146 µM.

Take “GUAGAGAUUACAUGAGGAUCACCCAUGUCAGAACGGGUAAUCAGAAGGUAUUAUUAGAGAGAGGGUAAGGAUAUGAUUUUUUAU”: the “apparent Kd” value reads like this: under setting [3], 0.634 µM; under setting [4], 0.438 µM.

“GUGGUUGUCGUAGGAUAUGUAGGAUAUUCCUACAUGAGGAUCACCCAUGUUCGCAUGGAAGAAGGAUAGAAGGACGAUGACCAG”: the “apparent Kd” value came out at 0.0767 µM under setting [3] and 0.388 µM under setting [4].

As to “UUGUUCUGAGGAUAUACAUGAGGAUCACCCAUGUGUUUCUGCUUGGUGUCUUGCGUAUGUAGAAGGCUGUUCUC”, the “apparent Kd” value reads like this: under setting [1], 0.0365 µM; under setting [2], 0.0363 µM.

As to “GAUAGUCCUGAGAAGGACAUGAGGAUCACCCAUGUGAUUAUACCAGUGCAAUGAAAGCACUGGAUGUAGGAUAUCAGGACUAUC”, the “apparent Kd” value under setting [1] was determined as 0.0153 µM and the “apparent Kd” value under setting [2] turned out to be 0.0961 µM.

Regarding “GGUACCUUUACAGGAUAUGCUAUCCUUUGGGUAGCAGAAGGGUGAUACAUGAGGAUCACCCAUGUGGUGCCAGGGCGUGAGCCC”, the “apparent Kd” value runs as follows: under setting [3], 0.0932 µM; under setting [4], 0.313 µM.

Turning to “AUAUAGAUGGUCAGGAUAUGCUAGUGGUAACAGUAGCAGAAGGGACAUGAGGAUCACCCAUGUGGAUACUGCGC”, the “apparent Kd” value is, setting by setting: under setting [1], 0.0254 µM; under setting [2], 0.0859 µM.

With “GCCAUCGCAUGAGGAUAUGCUCCCGUUUCGGGAGCAGAAGGCAUGUCAUAAGACAUGAGGAUCACCCAUGUAGUUAAGAUGGCA”, the “apparent Kd” value reads like this: under setting [3], 0.723 µM; under setting [4], 0.0325 µM.

For “AGCUGGUGACAGCAAGAAGUUUAACAUGAGGAUCACCCAUGUAGAAGGCUGUACGGUUACCGUACAGAGGAUAUACAUAGAAAG”, the “apparent Kd” value reads like this: under setting [1], 0.0437 µM; under setting [2], 0.0575 µM.

On to “ACAUGAGGAUCACCCAUGUGAGGAUCACCCAUGUUAUAUUUCAGAAGGCUCGUUUGUUUGAGGAGAGAGGAUAUGGAAUAUAGG”, for which the “apparent Kd” value is, setting by setting: under setting [1], 0.127 µM; under setting [2], 0.0847 µM.
